Experimental data taken from ChEMBL document CHEMBL3808334, “Synthesis and in vitro evaluation of novel triazine analogues as anticancer agents and their interaction studies with bovine serum albumin” (Eur J Med Chem, 2016).

Tests used:
Assay type in all cases: functional
[1] = Growth inhibition of human SF539 cells assessed as cell growth at 10^-5 M incubated for 48 hrs by sulforhodamine B assay; details: SF-539, 48 h, read-out: Activity
[2] = Growth inhibition of human MOLT4 cells assessed as cell growth at 10^-4 M incubated for 48 hrs by sulforhodamine B assay; details: MOLT-4, 48 h, read-out: Activity
[3] = Growth inhibition of human SW620 cells assessed as cell growth at 10^-8 M incubated for 48 hrs by sulforhodamine B assay; details: SW-620, 48 h, read-out: Activity
[4] = system: SN12C; assay: Growth inhibition of human SN12C cells assessed as cell growth at 10^-7 M incubated for 48 hrs by sulforhodamine B assay; details: read-out: Activity
[5] = system: SN12C; assay: Growth inhibition of human SN12C cells incubated for 48 hrs by sulforhodamine B assay; details: for CC50: read-out: pLC50 (the source's name) (converted)
In short: (§1)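 Cells were plated at 5,000–40,000 per well according to doubling time and preincubated 24 h at 37 °C in 5% CO2; time-zero plates were then TCA-fixed. Five concentrations (10-fold or ½-log dilutions, DMSO stock) were incubated 48 h. Cells were TCA-fixed, stained with 0.4% SRB and read at 515 nm. GI50 was taken where [(Ti−Tz)/(C−Tz)]×100 = 50.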

[6] = system: NCI-H322M; assay: Growth inhibition of human NCI-H322M cells incubated for 48 hrs by sulforhodamine B assay; in short: as §1
[7] = Growth inhibition of human OVCAR4 cells incubated for 48 hrs by sulforhodamine B assay; details: OVCAR-4, 48 h; in short: as §1
[8] = system: CCRF-CEM; assay: Growth inhibition of human CCRF-CEM cells assessed as cell growth at 10^-4 M incubated for 48 hrs by sulforhodamine B assay; details: read-out: Activity
In short: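 Leukemia line in the five-dose format: five concentrations from 10-fold or ½-log serial dilutions. Plated at 5,000–40,000 cells per well, preincubated 24 h, then compound added for 48 h at 37 °C, 5% CO₂. Sulforhodamine B absorbance read at 515 nm. Growth is computed against time-zero (Tz) and control (C) readings; GI₅₀ is where [(Ti−Tz)/(C−Tz)]×100 = 50.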

[9] = Growth inhibition of human SF268 cells assessed as cell growth at 10^-4 M incubated for 48 hrs by sulforhodamine B assay; details: SF-268, 48 h, read-out: Activity
[10] = Growth inhibition of human ovarian cancer cells incubated for 48 hrs by sulforhodamine B assay; details: Cancer cell lines; for CC50: read-out: LC50 (the source's name)
[11] = Growth inhibition of human PC3 cells assessed as cell growth at 10^-7 M incubated for 48 hrs by sulforhodamine B assay; details: PC-3, 48 h, read-out: Activity
[12] = system: T47D; assay: Growth inhibition of human T47D cells assessed as cell growth at 10 uM incubated for 48 hrs by sulforhodamine B assay; details: read-out: Activity
[13] = Growth inhibition of human OVCAR3 cells assessed as cell growth at 10^-5 M incubated for 48 hrs by sulforhodamine B assay; details: OVCAR-3, 48 h, read-out: Activity
[14] = system: SN12C; assay: Growth inhibition of human SN12C cells assessed as cell growth at 10^-5 M incubated for 48 hrs by sulforhodamine B assay; details: read-out: Activity
[15] = Growth inhibition of human HCC2998 cells incubated for 48 hrs by sulforhodamine B assay; details: HCC 2998, 48 h
In short: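 Cells seeded at 5,000–40,000/well according to doubling time and preincubated 24 h at 37 °C, 5% CO2. Time-zero plates were TCA-fixed. DMSO concentrate was diluted in medium with 50 µg/ml gentamicin to give five concentrations (10-fold or ½ log steps), then exposed 48 h. Cells were TCA-fixed, stained with 0.4% SRB and read at 515 nm. Percent growth was taken against time-zero and control; GI50, TGI and LC50 derived.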

[16] = read-out: LC50 (the source's name)
[17] = read-out: pLC50 (the source's name) (converted)

`c1ccc(-c2nc(Nc3ccc(-c4nc5ccccc5[nH]4)cc3)nc(N3CCOCC3)n2)cc1` showed a growth at 10 µM [1] of -84%, a growth at 100 µM [2] of -52% and a growth at 0.01 µM [3] of 98%. It also gave a growth at 0.1 µM [4] of 90%, an LC50 (50% lethal concentration) [5] of 8.47 µM and a GI50 ([5]; read-out: GI50) of 1.74 µM. It also gave a TGI ([5]; read-out: TGI) of 3.83 µM, a GI50 ([5]; read-out: pGI50 (converted)) of 1.74 µM and a CC50 [5] of 8.51 µM. It also gave a TGI ([5]; read-out: pTGI (converted)) of 3.8 µM, a GI50 ([6]; read-out: GI50) of 1.65 µM and a CC50 [6, 16] of 6.67 µM. The TGI ([6]; read-out: TGI) was 3.31 µM, the GI50 ([6]; read-out: pGI50 (converted)) was 1.66 µM and the CC50 [6, 17] was 6.61 µM. It also gave a TGI ([6]; read-out: pTGI (converted)) of 3.31 µM, a GI50 ([7]; read-out: GI50) of 1.68 µM and a CC50 [7, 16] of 5.63 µM. It also gave a TGI ([7]; read-out: TGI) of 3.08 µM, a GI50 ([7]; read-out: pGI50 (converted)) of 1.7 µM and a CC50 [7, 17] of 5.62 µM. For the same molecule, the TGI ([7]; read-out: pTGI (converted)) was 3.09 µM, the growth at 100 µM [8] was -36% and the growth at 100 µM [9] was -78%. It also gave a GI50 [10] of 1.85 µM, a TGI [10] of 3.88 µM and a CC50 [10] of 6.84 µM. The growth at 0.1 µM [11] was 106%, the growth at 10 µM [12] was -62.3% and the growth at 10 µM [13] was -90%. The growth at 10 µM [14] was -60%, the GI50 ([15]; read-out: GI50) was 1.9 µM and the TGI ([15]; read-out: TGI) was 3.99 µM. For the same molecule, the GI50 ([15]; read-out: pGI50 (converted)) was 1.91 µM and the TGI ([15]; read-out: pTGI (converted)) was 3.98 µM.
`Clc1ccc(-c2nc(Nc3ccc(-c4nc5ccccc5[nH]4)cc3)nc(N3CCOCC3)n2)cc1` showed a growth at 10 µM [1] of -87%, a growth at 100 µM [2] of -41% and a growth at 0.01 µM [3] of 94%. For the same molecule, the growth at 0.1 µM [4] was 92%, the GI50 ([5]; read-out: GI50) was 0.851 µM and the TGI ([5]; read-out: TGI) was 2.39 µM. For the same molecule, the GI50 ([5]; read-out: pGI50 (converted)) was 0.851 µM, the TGI ([5]; read-out: pTGI (converted)) was 2.4 µM and the GI50 ([6]; read-out: GI50) was 0.303 µM. For the same molecule, the TGI ([6]; read-out: TGI) was 1.07 µM, the GI50 ([6]; read-out: pGI50 (converted)) was 0.302 µM and the TGI ([6]; read-out: pTGI (converted)) was 1.07 µM. The GI50 ([7]; read-out: GI50) was 1.04 µM, the CC50 [7, 16] was 5.53 µM and the TGI ([7]; read-out: TGI) was 2.4 µM. For the same molecule, the GI50 ([7]; read-out: pGI50 (converted)) was 1.05 µM, the CC50 [7, 17] was 5.5 µM and the TGI ([7]; read-out: pTGI (converted)) was 2.4 µM. It also gave a growth at 100 µM [8] of -36%, a growth at 100 µM [9] of -24% and a GI50 [10] of 0.92 µM. For the same molecule, the TGI [10] was 2.3 µM, the CC50 [10] was 5.2 µM and the growth at 0.1 µM [11] was 101%. The growth at 10 µM [12] was -64.8%, the growth at 10 µM [13] was -93% and the growth at 10 µM [14] was -77%. For the same molecule, the GI50 ([15]; read-out: GI50) was 0.358 µM and the GI50 ([15]; read-out: pGI50 (converted)) was 0.355 µM.
For `Fc1ccc(-c2nc(Nc3ccc(-c4nc5ccccc5[nH]4)cc3)nc(N3CCOCC3)n2)cc1`, the growth at 10 µM [1] was -60%, the growth at 100 µM [2] was -33% and the growth at 0.01 µM [3] was 97%. For the same molecule, the growth at 0.1 µM [4] was 90%, the LC50 (50% lethal concentration) [5] was > 100 µM and the GI50 ([5]; read-out: GI50) was 3.19 µM. For the same molecule, the TGI ([5]; read-out: TGI) was 23 µM, the GI50 ([5]; read-out: pGI50 (converted)) was 3.16 µM and the CC50 [5] was > 100 µM. For the same molecule, the TGI ([5]; read-out: pTGI (converted)) was 22.9 µM, the GI50 ([6]; read-out: GI50) was 3.62 µM and the CC50 [6, 16] was > 100 µM. The TGI ([6]; read-out: TGI) was > 100 µM, the GI50 ([6]; read-out: pGI50 (converted)) was 3.63 µM and the CC50 [6, 17] was > 100 µM. The TGI ([6]; read-out: pTGI (converted)) was > 100 µM, the GI50 ([7]; read-out: GI50) was 3.13 µM and the CC50 [7, 16] was > 100 µM. The TGI ([7]; read-out: TGI) was 13 µM, the GI50 ([7]; read-out: pGI50 (converted)) was 3.16 µM and the CC50 [7, 17] was > 100 µM. For the same molecule, the TGI ([7]; read-out: pTGI (converted)) was 13.2 µM, the growth at 100 µM [8] was 13% and the growth at 100 µM [9] was -4%. The GI50 [10] was 2.74 µM, the TGI [10] was 11.5 µM and the CC50 [10] was > 100 µM. The growth at 0.1 µM [11] was 105%, the growth at 10 µM [12] was 16.1% and the growth at 10 µM [13] was -61%. The growth at 10 µM [14] was 12%, the GI50 ([15]; read-out: GI50) was 3.09 µM and the CC50 [15, 16] was > 100 µM. For the same molecule, the TGI ([15]; read-out: TGI) was > 100 µM, the GI50 ([15]; read-out: pGI50 (converted)) was 3.09 µM and the CC50 [15, 17] was > 100 µM. For the same molecule, the TGI ([15]; read-out: pTGI (converted)) was > 100 µM.
`c1ccc2[nH]c(-c3ccc(Nc4nc(N5CCCCC5)nc(N5CCOCC5)n4)cc3)nc2c1` showed a growth at 10 µM [1] of -28%, a growth at 100 µM [2] of -34% and a growth at 0.01 µM [3] of 97%. For the same molecule, the growth at 0.1 µM [4] was 94%, the LC50 (50% lethal concentration) [5] was > 100 µM and the GI50 ([5]; read-out: GI50) was 5.4 µM. For the same molecule, the TGI ([5]; read-out: TGI) was 53.2 µM, the GI50 ([5]; read-out: pGI50 (converted)) was 5.37 µM and the CC50 [5] was > 100 µM. The TGI ([5]; read-out: pTGI (converted)) was 53.7 µM, the GI50 ([6]; read-out: GI50) was 4.72 µM and the CC50 [6, 16] was > 100 µM. For the same molecule, the TGI ([6]; read-out: TGI) was > 100 µM, the GI50 ([6]; read-out: pGI50 (converted)) was 4.68 µM and the CC50 [6, 17] was > 100 µM. The TGI ([6]; read-out: pTGI (converted)) was > 100 µM, the GI50 ([7]; read-out: GI50) was 3.98 µM and the CC50 [7, 16] was > 100 µM. The TGI ([7]; read-out: TGI) was 25.4 µM, the GI50 ([7]; read-out: pGI50 (converted)) was 3.98 µM and the CC50 [7, 17] was > 100 µM. It also gave a TGI ([7]; read-out: pTGI (converted)) of 25.1 µM, a growth at 100 µM [8] of 5% and a growth at 100 µM [9] of -11%. It also gave a GI50 [10] of 3.46 µM, a TGI [10] of 22.6 µM and a CC50 [10] of 26.9 µM. It also gave a growth at 0.1 µM [11] of 98%, a growth at 10 µM [12] of 23.4% and a growth at 10 µM [13] of -25%. For the same molecule, the growth at 10 µM [14] was 32%, the GI50 ([15]; read-out: GI50) was 3.74 µM and the CC50 [15, 16] was > 100 µM. For the same molecule, the TGI ([15]; read-out: TGI) was > 100 µM, the GI50 ([15]; read-out: pGI50 (converted)) was 3.72 µM and the CC50 [15, 17] was > 100 µM. The TGI ([15]; read-out: pTGI (converted)) was > 100 µM.
